In ChEMBL document CHEMBL1131013, “Synthesis and evaluation of analogues of the partial agonist 6-(propyloxy)-4-(methoxymethyl)-beta-carboline-3-carboxylic acid ethyl ester (6-PBC) and the full agonist 6-(benzyloxy)-4-(methoxymethyl)-beta-carboline-3-carboxylic acid ethyl ester (Zk 93423) at wild type and recombinant GABAA receptors” (J Med Chem, 1998) one finds Ki and IC50 data, which are given here for one compound.

The structures appear in SMILES notation.

In assay [1] the target is T1, GABA-A receptor; alpha-5/beta-3/gamma-2 (Homo sapiens, UniProt P18507+P28472+P31644).
T1 sequence (P18507 whole entry): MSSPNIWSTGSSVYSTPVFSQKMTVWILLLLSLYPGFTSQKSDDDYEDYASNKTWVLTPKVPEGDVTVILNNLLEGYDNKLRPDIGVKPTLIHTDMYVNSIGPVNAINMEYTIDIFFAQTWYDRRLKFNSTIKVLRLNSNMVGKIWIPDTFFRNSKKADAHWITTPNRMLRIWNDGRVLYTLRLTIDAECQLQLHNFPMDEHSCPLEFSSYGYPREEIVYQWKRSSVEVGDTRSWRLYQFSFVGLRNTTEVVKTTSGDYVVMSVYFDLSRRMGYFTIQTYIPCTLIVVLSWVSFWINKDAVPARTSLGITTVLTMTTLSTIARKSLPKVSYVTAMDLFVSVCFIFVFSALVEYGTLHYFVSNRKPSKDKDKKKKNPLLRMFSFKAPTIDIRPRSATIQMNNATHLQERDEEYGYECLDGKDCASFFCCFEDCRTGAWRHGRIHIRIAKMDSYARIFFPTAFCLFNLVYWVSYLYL
T1 sequence (P28472 whole entry): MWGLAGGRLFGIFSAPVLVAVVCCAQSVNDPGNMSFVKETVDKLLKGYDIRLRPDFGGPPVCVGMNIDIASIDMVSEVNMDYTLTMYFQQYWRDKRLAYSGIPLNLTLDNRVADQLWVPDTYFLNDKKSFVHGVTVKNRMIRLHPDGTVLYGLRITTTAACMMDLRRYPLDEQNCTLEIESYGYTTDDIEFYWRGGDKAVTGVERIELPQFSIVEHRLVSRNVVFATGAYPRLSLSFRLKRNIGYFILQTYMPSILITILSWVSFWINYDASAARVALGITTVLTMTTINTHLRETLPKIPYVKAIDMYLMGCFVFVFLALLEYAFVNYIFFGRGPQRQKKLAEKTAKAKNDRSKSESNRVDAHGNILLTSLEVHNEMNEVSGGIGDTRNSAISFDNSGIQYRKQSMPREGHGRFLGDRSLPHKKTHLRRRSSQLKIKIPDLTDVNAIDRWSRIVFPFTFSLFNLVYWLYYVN
T1 sequence (P31644 whole entry): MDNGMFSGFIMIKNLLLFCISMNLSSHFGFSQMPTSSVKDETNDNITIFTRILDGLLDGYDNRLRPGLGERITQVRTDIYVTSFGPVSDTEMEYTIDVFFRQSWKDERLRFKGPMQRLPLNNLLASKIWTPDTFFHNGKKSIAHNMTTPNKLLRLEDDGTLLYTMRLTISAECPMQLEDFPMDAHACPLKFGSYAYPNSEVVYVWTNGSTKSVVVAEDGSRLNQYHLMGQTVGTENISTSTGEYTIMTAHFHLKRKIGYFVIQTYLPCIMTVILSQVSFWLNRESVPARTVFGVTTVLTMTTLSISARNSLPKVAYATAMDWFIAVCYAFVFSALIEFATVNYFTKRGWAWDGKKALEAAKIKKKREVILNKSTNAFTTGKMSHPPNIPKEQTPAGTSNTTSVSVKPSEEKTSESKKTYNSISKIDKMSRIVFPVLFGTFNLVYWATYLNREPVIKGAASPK
Put plainly: Binding affinity for GABA-A alpha-5-beta-3-gamma-2 receptor expressed in L (tk-) cells. It is filed as cell-based. Put shortly: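 Competition binding against [3H]Ro15-1788 (1-2 nM final) on human GABAA receptors expressed in Ltk- cells, scraped into PBS and resuspended in 10 mM KH2PO4/100 mM KCl pH 7.4. Incubated to equilibrium 1 h at 4 °C, filtered, scintillation counted.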

Assay [2] addresses GABA-A receptor; alpha-6/beta-3/gamma-2 (Homo sapiens, UniProt P18507+P28472+Q16445). The experiment in a line: Binding affinity measured using LtK- cell membranes expressing Gamma-aminobutyric acid A receptor alpha-6-beta-3-gamma-2. Put shortly: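 Ltk- cells expressing human α6β3γ2, scraped into PBS and resuspended in 10 mM KH2PO4/100 mM KCl pH 7.4. 1 h at 4 °C to equilibrium, filtration, scintillation counting.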

The target of assay [3] is GABA-A receptor; anion channel. Put plainly: Displacement of [3H]flunitrazepam from GABA-A Benzodiazepine receptor of rat brain cortical membranes. The assay is classed as cell membranes, Membrane. Put shortly: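 Rat cerebral cortex homogenized in 50 mM Tris-citrate, pH 7.4, and washed by centrifugation (20000g). […] Nonspecific binding with 10 μM Ro15-1788. Ended by vacuum filtration. IC50 estimated from at least six inhibitor concentrations; mean ± SEM of at least three determinations.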

Assay [4] has as its target T2, GABA-A receptor; alpha-3/beta-3/gamma-2 (Homo sapiens, UniProt P18507+P28472+P34903).
T2 sequence (P18507 whole entry): T1 sequence (P18507 whole entry)
T2 sequence (P28472 whole entry): T1 sequence (P28472 whole entry)
T2 sequence (P34903 whole entry): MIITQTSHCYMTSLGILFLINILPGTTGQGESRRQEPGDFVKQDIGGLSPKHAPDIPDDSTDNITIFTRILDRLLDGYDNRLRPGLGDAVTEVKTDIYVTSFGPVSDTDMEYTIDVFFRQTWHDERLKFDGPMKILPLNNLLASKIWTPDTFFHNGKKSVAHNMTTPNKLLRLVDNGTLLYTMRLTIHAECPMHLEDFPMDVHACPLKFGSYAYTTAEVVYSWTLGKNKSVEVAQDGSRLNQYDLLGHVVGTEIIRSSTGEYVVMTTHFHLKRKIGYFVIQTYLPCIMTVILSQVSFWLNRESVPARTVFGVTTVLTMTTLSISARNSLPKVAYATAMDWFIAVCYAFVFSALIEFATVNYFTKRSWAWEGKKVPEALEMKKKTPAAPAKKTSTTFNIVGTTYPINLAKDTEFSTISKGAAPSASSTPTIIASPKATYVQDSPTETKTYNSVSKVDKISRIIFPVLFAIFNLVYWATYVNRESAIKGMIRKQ
Put plainly: Binding affinity measured using LtK- cell membranes expressing GABA alpha-3-beta-3-gamma-2 receptor.

Assay [5] addresses T3, GABA-A receptor; alpha-2/beta-3/gamma-2 (Homo sapiens, UniProt P18507+P28472+P47869).
T3 sequence (P18507 whole entry): T1 sequence (P18507 whole entry)
T3 sequence (P28472 whole entry): T1 sequence (P28472 whole entry)
T3 sequence (P47869 whole entry): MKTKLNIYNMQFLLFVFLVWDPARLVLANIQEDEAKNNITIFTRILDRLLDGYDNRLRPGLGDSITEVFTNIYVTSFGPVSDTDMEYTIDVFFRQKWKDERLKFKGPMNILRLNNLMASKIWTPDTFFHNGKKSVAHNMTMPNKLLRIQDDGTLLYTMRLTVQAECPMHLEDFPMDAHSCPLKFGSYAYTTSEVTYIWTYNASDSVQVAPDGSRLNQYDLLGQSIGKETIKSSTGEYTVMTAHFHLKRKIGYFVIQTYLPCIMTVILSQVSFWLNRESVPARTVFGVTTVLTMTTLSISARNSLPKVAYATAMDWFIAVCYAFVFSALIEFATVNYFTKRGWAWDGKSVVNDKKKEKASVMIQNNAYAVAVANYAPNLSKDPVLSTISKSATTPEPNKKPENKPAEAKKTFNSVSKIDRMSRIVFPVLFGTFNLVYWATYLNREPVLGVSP
The experiment in a line: Binding affinity measured using LtK- cell membranes expressing GABA alpha-2-beta-3-gamma-2 receptor.

Sequence of GABA-A receptor; alpha-6/beta-3/gamma-2 (Q16445 whole entry, one chain of several): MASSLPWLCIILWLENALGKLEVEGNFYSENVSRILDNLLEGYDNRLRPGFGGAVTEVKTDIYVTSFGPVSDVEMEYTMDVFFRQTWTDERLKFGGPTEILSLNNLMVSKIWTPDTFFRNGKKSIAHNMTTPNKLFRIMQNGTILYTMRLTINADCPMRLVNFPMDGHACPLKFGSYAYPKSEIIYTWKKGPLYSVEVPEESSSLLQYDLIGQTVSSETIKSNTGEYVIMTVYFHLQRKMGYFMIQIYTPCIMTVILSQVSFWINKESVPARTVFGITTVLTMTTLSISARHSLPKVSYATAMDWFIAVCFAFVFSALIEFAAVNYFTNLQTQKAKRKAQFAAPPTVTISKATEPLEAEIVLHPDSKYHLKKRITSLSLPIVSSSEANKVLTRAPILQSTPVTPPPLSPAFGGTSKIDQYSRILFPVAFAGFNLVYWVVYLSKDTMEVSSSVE

Take `CCCCCCCCOc1ccc2[nH]c3cnc(C(=O)OCC)c(CC)c3c2c1`: the Ki in assay [1] is 12.7 µM; in assay [2], over 30 µM; in assay [4], 35 µM; in assay [5], 29.7 µM. The compound further had an IC50 in assay [3] of over 1 µM.

The Ki is the dissociation constant of the complex between target and ligand, obtained from inhibition or displacement. A low value points to higher affinity. The term IC50 denotes the concentration that gives 50% inhibition. The low end stands for higher potency, the high end for lower potency.
